Reference: PubChem BioAssay AID602154 (Broad Institute, 2011)
Active and inactive are the calls of the source.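 The calls were made as follows: active = compounds reducing DiI-HDL uptake fluorescence after washout, with fitted AC50 at most twice the top tested dose; inconclusive = flat partial inhibition of 30 to 70% or a poor fit; inactive = the rest.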

target: Scavenger receptor class B member 1 (Mus musculus) (UniProt Q61009); assay: reversibility of SR-BI HDL uptake inhibition, late-stage follow-up, mechanism study for SR-BI HDL uptake inhibitor project, ldlA[mSR-BI] CHO cells, fluorescence (AID 602154); conditions: DiI-HDL uptake after washout
Outline: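 medium = BSA (fatty acid-free) and HEPES uptake buffer | material = SR-BI-overexpressing LDL-receptor-null CHO cells | incubation = 2 h compound, 4 h washout, 3 h DiI-HDL | detection = DiI fluorescence, 550/595 nm, bottom read | reagent = 10 µg/mL DiI-HDL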

Scavenger receptor class B member 1 (Mus musculus), sequence (Q61009 whole entry, looked up): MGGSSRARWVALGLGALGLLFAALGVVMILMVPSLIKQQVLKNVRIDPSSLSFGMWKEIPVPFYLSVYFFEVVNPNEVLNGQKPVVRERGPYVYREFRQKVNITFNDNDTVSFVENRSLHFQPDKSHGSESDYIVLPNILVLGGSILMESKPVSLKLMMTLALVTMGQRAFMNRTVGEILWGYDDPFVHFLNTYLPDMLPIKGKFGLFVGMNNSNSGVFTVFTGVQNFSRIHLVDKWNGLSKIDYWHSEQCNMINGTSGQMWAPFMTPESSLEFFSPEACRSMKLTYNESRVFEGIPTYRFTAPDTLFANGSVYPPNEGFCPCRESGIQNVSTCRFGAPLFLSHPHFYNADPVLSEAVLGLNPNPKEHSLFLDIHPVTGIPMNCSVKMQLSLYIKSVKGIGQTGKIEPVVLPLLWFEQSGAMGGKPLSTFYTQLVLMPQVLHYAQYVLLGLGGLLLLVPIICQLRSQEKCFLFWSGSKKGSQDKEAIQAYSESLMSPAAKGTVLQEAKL

`CCCCCCC1CCC/C1=N\NC(N)=S` (stereo not drawn) was tested. Which AC50 did it give?
The AC50 was 0.598 nM.

`C[C@H](C(=O)NC1CCCC1)N(C(=O)Cn1nnc(-c2ccc3c(c2)OCO3)n1)C1CCCCC1` was tested. Which AC50 did it give?
Its AC50 is > 70000 nM (inactive).

For `COCC(=O)N1CCc2cc(-c3csc(NC(=O)c4cc(OC)cc(OC)c4)n3)ccc21`, which AC50 is on record?
Its AC50 is 860 nM.
